How the values were obtained:
Nakaseomyces glabratus = test: Antifungal activity against Candida glabrata MTCC3019 at 150 ug/ml after 48 hrs by agar well diffusion method; type: functional; conditions: MTCC3019, 48 h, read-out: IZ
Method in brief: (§1)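 Antifungal screen by agar well diffusion against C. albicans, C. glabrata, A. niger and A. parasiticus. Clotrimazole was the standard drug. Activity was recorded as zone of inhibition (ZOI, mm).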

Pseudomonas aeruginosa = test: Antibacterial activity against Pseudomonas aeruginosa MTCC 4673 at 150 ug/ml after 24 hrs by agar well diffusion assay; type: functional; conditions: MTCC 4673, 24 h, read-out: IZ
Method in brief: (§2)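 Agar well diffusion screen against the two Gram-positive strains (S. aureus, S. pyogenes) and the two Gram-negative strains (P. aeruginosa, K. pneumoniae). Streptomycin was the reference drug. Activity was read as zone of inhibition (mm).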

Staphylococcus aureus = test: Antibacterial activity against Staphylococcus aureus MTCC 96 at 150 ug/ml after 24 hrs by agar well diffusion assay; type: functional; conditions: MTCC 96, 24 h, read-out: IZ; method in brief: as §2
Aspergillus parasiticus = test: Antifungal activity against Aspergillus parasiticus MTCC 8850 at 150 ug/ml after 48 hrs by agar well diffusion method; type: functional; conditions: MTCC 8850, 48 h, read-out: IZ; method in brief: as §1
Streptococcus pyogenes = test: Antibacterial activity against Streptococcus pyogenes MTCC 1926 at 150 ug/ml after 24 hrs by agar well diffusion assay; type: functional; conditions: MTCC 1926, 24 h, read-out: IZ; method in brief: as §2
Candida albicans = test: Antifungal activity against Candida albicans MTCC 183 at 150 ug/ml after 48 hrs by agar well diffusion method; type: functional; conditions: MTCC 183, 48 h, read-out: IZ; method in brief: as §1
HepG2 = test: Anticancer activity against human HepG2 cells assessed as cell viability after 48 hrs by MTT microcultured tetrazolium assay; type: functional, cell-based; conditions: HepG2, 48 h
Method in brief: (§3)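 MTT-microcultured tetrazolium viability read-out in MCF-7 and HepG2 cells exposed to test samples. Surviving fraction was plotted against drug concentration to give survival curves, and IC50 was taken from these curves.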

Aspergillus niger = test: Antifungal activity against Aspergillus niger MTCC 282 at 150 ug/ml after 48 hrs by agar well diffusion method; type: functional; conditions: MTCC 282, 48 h, read-out: IZ; method in brief: as §1
Klebsiella pneumoniae = test: Antibacterial activity against Klebsiella pneumoniae MTCC 109 at 150 ug/ml after 24 hrs by agar well diffusion assay; type: functional; conditions: MTCC 109, 24 h, read-out: IZ; method in brief: as §2
MCF7 = test: Anticancer activity against human MCF7 cells assessed as cell viability after 48 hrs by MTT microcultured tetrazolium assay; type: functional, cell-based; conditions: MCF7, 48 h; method in brief: as §3

| SMILES | IC50 (HepG2) [µM] | IC50 (MCF7) [µM] | zone of inhibition at 150 µg/mL (Nakaseomyces glabratus) [mm] | zone of inhibition at 150 µg/mL (Pseudomonas aeruginosa) [mm] | zone of inhibition at 150 µg/mL (Staphylococcus aureus) [mm] | zone of inhibition at 150 µg/mL (Aspergillus parasiticus) [mm] | zone of inhibition at 150 µg/mL (Streptococcus pyogenes) [mm] | zone of inhibition at 150 µg/mL (Candida albicans) [mm] | zone of inhibition at 150 µg/mL (Aspergillus niger) [mm] | zone of inhibition at 150 µg/mL (Klebsiella pneumoniae) [mm] |
| --- | --- | --- | --- | --- | --- | --- | --- | --- | --- | --- |
| COc1ccc(C2C3=C(N=c4s/c(=C\c5c[nH]c6ccc(OC)cc56)c(=O)n42)c2ccc(OC)cc2CC3)cc1 (stereo unspecified) | 57.5 | 30.6 | 8 | 8 | 8 | 10 | 8 | 8 | 14 | 8 |
| COc1ccc2c(c1)CCC1=C2N=c2s/c(=C\c3c(C)[nH]c4ccccc34)c(=O)n2C1c1ccc(F)cc1 (stereo unspecified) | 73.8 | 82.4 | 8 | 13 | 13 | 8 | 8 | 8 | 12 | 16 |
| COc1ccc2c(c1)CCC1=C2N=c2s/c(=C\c3c(C)[nH]c4ccccc34)c(=O)n2C1c1ccc(Cl)cc1 (stereo unspecified) | 38.8 | 61.9 | 8 | 8 | 8 | 12 | 8 | 8 | 8 | 8 |
| COc1ccc(C2C3=C(N=c4s/c(=C\c5c[nH]c6ccc(Br)cc56)c(=O)n42)c2ccc(OC)cc2CC3)cc1 (stereo unspecified) | 8.6 | 7.72 | 12 | 8 | 8 | 10 | 8 | 8 | 8 | 8 |
| COc1cccc2c1C(=O)c1c(O)c3c(c(O)c1C2=O)C[C@@](O)(C(=O)CO)C[C@@H]3O[C@H]1C[C@H](N)[C@H](O)[C@H](C)O1 [DOXORUBICIN] | 1.1 |  |  |  |  |  |  |  |  |  |
| COc1ccc2c(c1)CCC1=C2N=c2s/c(=C\c3c[nH]c4ccc(Br)cc34)c(=O)n2C1c1ccc(Cl)cc1 (stereo unspecified) | 11.6 | 2.59 | 10 | 8 | 8 | 10 | 8 | 8 | 10 | 8 |
| COc1ccc(C2C3=C(N=c4s/c(=C\c5c[nH]c6ccccc56)c(=O)n42)c2ccc(OC)cc2CC3)cc1 (stereo unspecified) | 61.1 | 54.4 | 20 | 8 | 17 | 18 | 18 | 18 | 18 | 15 |
| COc1ccc2c(c1)CCC1=C2N=c2s/c(=C\c3c[nH]c4ccc(OC)cc34)c(=O)n2C1c1ccc(F)cc1 (stereo unspecified) | 86.8 | 193 | 10 | 8 | 8 | 10 | 8 | 8 | 10 | 15 |
| Cc1[nH]c2ccccc2c1/C=c1\sc2n(c1=O)C(c1ccc(Cl)cc1)C1=C(N=2)c2ccccc2CC1 (stereo unspecified) | 69.8 | 166 | 19 | 17 | 13 | 14 | 8 | 16 | 14 | 8 |
| COc1ccc(C2C3=C(N=c4s/c(=C\c5c(C)[nH]c6ccccc56)c(=O)n42)c2ccc(OC)cc2CC3)cc1 (stereo unspecified) | > 200 | 112 | 8 | 8 | 8 | 10 | 8 | 8 | 8 | 8 |

Further lines, with some results ahead:

| IC50 (HepG2) [µM] | IC50 (MCF7) [µM] | SMILES | zone of inhibition at 150 µg/mL (Nakaseomyces glabratus) [mm] | zone of inhibition at 150 µg/mL (Pseudomonas aeruginosa) [mm] | zone of inhibition at 150 µg/mL (Staphylococcus aureus) [mm] | zone of inhibition at 150 µg/mL (Aspergillus parasiticus) [mm] | zone of inhibition at 150 µg/mL (Streptococcus pyogenes) [mm] | zone of inhibition at 150 µg/mL (Candida albicans) [mm] | zone of inhibition at 150 µg/mL (Aspergillus niger) [mm] | zone of inhibition at 150 µg/mL (Klebsiella pneumoniae) [mm] |
| --- | --- | --- | --- | --- | --- | --- | --- | --- | --- | --- |
| 27.7 | 20.7 | COc1ccc2[nH]cc(/C=c3\sc4n(c3=O)C(c3ccc(Cl)cc3)C3=C(N=4)c4ccccc4CC3)c2c1 (stereo unspecified) | 16 | 14 | 14 | 18 | 8 | 15 | 18 | 8 |
| 94.5 | > 200 | COc1ccc2c(c1)CCC1=C2N=c2s/c(=C\c3c(C)[nH]c4ccccc34)c(=O)n2C1c1cccc([N+](=O)[O-])c1 (stereo unspecified) | 14 | 13 | 16 | 18 | 15 | 17 | 20 | 14 |
| 34.9 | 23.5 | COc1ccc2c(c1)CCC1=C2N=c2s/c(=C\c3c[nH]c4ccccc34)c(=O)n2C1c1ccc(Cl)cc1 (stereo unspecified) | 14 | 8 | 8 | 10 | 8 | 8 | 8 | 8 |
| 13.7 | 18.9 | O=c1/c(=C/c2c[nH]c3ccc(Br)cc23)sc2n1C(c1ccc(Cl)cc1)C1=C(N=2)c2ccccc2CC1 (stereo unspecified) | 10 | 15 | 13 | 8 | 8 | 8 | 8 | 8 |
| 51.6 | > 200 | COc1ccc2c(c1)CCC1=C2N=c2s/c(=C\c3c[nH]c4ccc(C)cc34)c(=O)n2C1c1cccc([N+](=O)[O-])c1 (stereo unspecified) | 12 | 8 | 17 | 8 | 17 | 8 | 8 | 17 |
| 16.3 | 42.8 | O=c1/c(=C/c2c[nH]c3ccccc23)sc2n1C(c1ccc(Cl)cc1)C1=C(N=2)c2ccccc2CC1 (stereo unspecified) | 12 | 18 | 12 | 12 | 8 | 8 | 12 | 8 |
| 25.8 | 67.3 | COc1ccc2c(c1)CCC1=C2N=c2s/c(=C\c3c[nH]c4ccccc34)c(=O)n2C1c1ccc(F)cc1 (stereo unspecified) | 8 | 21 | 21 | 10 | 8 | 8 | 10 | 17 |
| > 200 | > 200 | COc1ccc2c(c1)CCC1=C2N=c2s/c(=C\c3c[nH]c4ccc(Br)cc34)c(=O)n2C1c1cccc([N+](=O)[O-])c1 (stereo unspecified) | 8 | 8 | 19 | 10 | 16 | 8 | 10 | 17 |
| 199 | > 200 | O=c1/c(=C/c2c[nH]c3ccccc23)sc2n1C(c1cccc([N+](=O)[O-])c1)C1=C(N=2)c2ccccc2CC1 (stereo unspecified) | 10 | 8 | 8 | 12 | 8 | 8 | 12 | 8 |
| 70.3 | > 200 | COc1ccc2c(c1)CCC1=C2N=c2s/c(=C\c3c[nH]c4ccccc34)c(=O)n2C1c1cccc([N+](=O)[O-])c1 (stereo unspecified) | 8 | 8 | 8 | 8 | 8 | 8 | 12 | 8 |

Reference: ChEMBL document CHEMBL3352152, “Indolylmethylene benzo[h]thiazolo[2,3-b]quinazolinones: synthesis, characterization and evaluation of anticancer and antimicrobial activities” (Bioorg Med Chem Lett, 2014)
